Measurements taken from article PMC10013843 (Molecular psychiatry, 2022).

Experiments:
[1] = test system: mice; assay: Conditioned place preference; format: in vivo, mouse; conditions: male mice
Summary of the method: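 Male C57BL/6J mice (20–25 g, n = 8/group) received saline or test compound (10, 30 or 65 mg/kg IP) before 15-min confinement to one side of a two-sided chamber (clear/white vs checkered/black). Vehicle was given before the opposite side on alternate days, counterbalanced across 6 conditioning days. A 20-min free-exploration pre-test came first, within 8 daily sessions. Infrared beams tracked time per side and distance travelled.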

[2] = test system: NMDA receptors; assay: [^3H]MK-801 competition binding, rat brain membranes
[3] = after i.p. injection of antidepressant-relevant doses in mice; cited from earlier work
[4] = biological target: mGluR4 (Homo sapiens, UniProt Q14833); assay: mGluR functional assay; format: biochemical
[5] = test system: rats; assay: Heroin self-administration and substitution; format: in vivo, rat; conditions: 0.5 mg/kg/inf IV
[6] = biological target: Neurokinin receptor (NK1) (Homo sapiens, UniProt P25103); assay: Receptor and enzyme competitive screen; format: binding; conditions: 10 μM
Summary of the method: (§1)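 In an outsourced panel, membranes from stable cell lines expressing each receptor or enzyme were incubated with the target's radioligand, with or without test compound at 100 nM or 10 μM. A reference compound ran concurrently, and a specific agonist or antagonist defined nonspecific binding. Bound ligand was collected by vacuum filtration through presoaked glass-fibre filters, washed with ice-cold buffer and counted by scintillation.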

[7] = test system: rats; assay: Intravenous self-administration; format: in vivo, rat
Summary of the method: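 Male rats had jugular catheters placed under isoflurane and recovered 6–8 days. They were food-restricted (18–20 g/day) on a reverse 12-h cycle. For training (n = 14), rats self-administered test compound at 0.5 mg/kg/infusion IV, FR1 with 20-s timeout, for 16 days. For dose-response (n = 8/condition), unit doses of 0.125, 0.25, 0.5 or 1.0 mg/kg/infusion were given in randomized sequence, 1 h/day for 8 days. Read-out was infusions earned.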

[8] = biological target: mGluR8 (Homo sapiens, UniProt O00222); assay: mGluR functional assay; format: biochemical
[9] = biological target: glucocorticoid receptor (GR) (Homo sapiens, UniProt P04150); assay: Screening and target deconvolution experiments; format: binding
[10] = biological target: mGluR1 (Homo sapiens, UniProt Q13255); assay: mGluR functional assay; format: biochemical
[11] = biological target: mu-opioid receptors, MOR (Rattus norvegicus, UniProt P33535); assay: [^3H]DAMGO competition binding, rat brain membranes
[12] = biological target: mGluR3 (Homo sapiens, UniProt Q14832); assay: [^3H]LY341495 competition binding, recombinant receptor membranes; conditions: membranes expressing human recombinant mGluR3
[13] = test system: cDNA libraries derived from human adult brain, human lung cancer cells, and human placenta; assay: Yeast 3-hybrid screen, human cDNA libraries; conditions: lung cancer cell and placenta libraries
[14] = test system: >80 receptor and enzymatic binding sites; assay: Receptor and enzyme competitive screen; conditions: 100 nM
Summary of the method: as §1

[15] = test system: opioid receptors; conditions: not tested experimentally; cited from earlier work
[16] = biological target: mGluR6 (Homo sapiens, UniProt O15303); assay: mGluR functional assay; format: biochemical
[17] = after administration of antidepressant-like doses; cited from earlier work
[18] = test system: mGluR2/3; assay: mGluR functional assay; format: biochemical
[19] = test system: >30,000 proteins; assay: Collective screening and target deconvolution; format: binding

mu-opioid receptors, MOR, sequence (P33535 whole entry): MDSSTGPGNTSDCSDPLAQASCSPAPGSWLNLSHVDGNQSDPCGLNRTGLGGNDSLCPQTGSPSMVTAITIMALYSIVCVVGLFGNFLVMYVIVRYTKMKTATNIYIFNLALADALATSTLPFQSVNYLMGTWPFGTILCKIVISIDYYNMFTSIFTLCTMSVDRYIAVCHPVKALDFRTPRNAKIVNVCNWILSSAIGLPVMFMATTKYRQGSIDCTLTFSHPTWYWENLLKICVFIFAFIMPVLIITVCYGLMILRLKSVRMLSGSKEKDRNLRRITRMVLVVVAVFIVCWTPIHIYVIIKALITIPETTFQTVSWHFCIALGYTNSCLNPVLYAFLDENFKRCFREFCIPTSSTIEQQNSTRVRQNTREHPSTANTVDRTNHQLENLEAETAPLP
Neurokinin receptor (NK1), sequence (P25103 whole entry): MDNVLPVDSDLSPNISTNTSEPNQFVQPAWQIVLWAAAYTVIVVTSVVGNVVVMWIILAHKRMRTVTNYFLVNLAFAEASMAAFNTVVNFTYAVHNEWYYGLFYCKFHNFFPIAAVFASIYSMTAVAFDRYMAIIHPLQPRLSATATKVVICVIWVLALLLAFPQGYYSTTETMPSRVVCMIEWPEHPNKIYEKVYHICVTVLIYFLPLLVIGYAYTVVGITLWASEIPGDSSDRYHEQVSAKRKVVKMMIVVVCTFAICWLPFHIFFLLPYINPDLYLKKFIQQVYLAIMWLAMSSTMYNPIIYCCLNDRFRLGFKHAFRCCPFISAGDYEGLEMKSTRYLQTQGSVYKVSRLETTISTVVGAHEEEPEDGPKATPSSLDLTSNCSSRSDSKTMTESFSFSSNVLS
mGluR8, sequence (O00222 34-908, species assumed): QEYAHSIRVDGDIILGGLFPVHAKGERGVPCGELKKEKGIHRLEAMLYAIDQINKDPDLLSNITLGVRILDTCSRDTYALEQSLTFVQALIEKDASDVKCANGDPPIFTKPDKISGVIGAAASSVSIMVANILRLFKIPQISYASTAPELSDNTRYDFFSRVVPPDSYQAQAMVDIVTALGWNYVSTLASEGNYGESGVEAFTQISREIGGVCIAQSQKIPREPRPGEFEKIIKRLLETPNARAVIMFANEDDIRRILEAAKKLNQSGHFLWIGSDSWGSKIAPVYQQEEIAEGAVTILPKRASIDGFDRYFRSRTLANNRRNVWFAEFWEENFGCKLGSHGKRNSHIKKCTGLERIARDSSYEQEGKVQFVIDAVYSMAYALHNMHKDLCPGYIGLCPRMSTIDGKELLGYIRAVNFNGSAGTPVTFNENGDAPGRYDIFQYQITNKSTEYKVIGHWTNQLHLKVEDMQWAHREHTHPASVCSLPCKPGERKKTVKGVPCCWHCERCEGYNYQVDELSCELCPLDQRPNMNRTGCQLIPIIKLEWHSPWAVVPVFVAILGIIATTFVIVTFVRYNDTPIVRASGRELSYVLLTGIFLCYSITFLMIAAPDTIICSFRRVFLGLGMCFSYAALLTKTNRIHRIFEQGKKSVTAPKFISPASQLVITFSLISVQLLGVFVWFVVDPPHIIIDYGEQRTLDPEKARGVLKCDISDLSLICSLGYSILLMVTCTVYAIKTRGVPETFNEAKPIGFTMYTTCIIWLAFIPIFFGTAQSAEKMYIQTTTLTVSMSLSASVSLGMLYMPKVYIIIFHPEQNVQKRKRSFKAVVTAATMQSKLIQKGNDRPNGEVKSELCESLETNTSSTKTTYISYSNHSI
mGluR4, sequence (Q14833 33-912): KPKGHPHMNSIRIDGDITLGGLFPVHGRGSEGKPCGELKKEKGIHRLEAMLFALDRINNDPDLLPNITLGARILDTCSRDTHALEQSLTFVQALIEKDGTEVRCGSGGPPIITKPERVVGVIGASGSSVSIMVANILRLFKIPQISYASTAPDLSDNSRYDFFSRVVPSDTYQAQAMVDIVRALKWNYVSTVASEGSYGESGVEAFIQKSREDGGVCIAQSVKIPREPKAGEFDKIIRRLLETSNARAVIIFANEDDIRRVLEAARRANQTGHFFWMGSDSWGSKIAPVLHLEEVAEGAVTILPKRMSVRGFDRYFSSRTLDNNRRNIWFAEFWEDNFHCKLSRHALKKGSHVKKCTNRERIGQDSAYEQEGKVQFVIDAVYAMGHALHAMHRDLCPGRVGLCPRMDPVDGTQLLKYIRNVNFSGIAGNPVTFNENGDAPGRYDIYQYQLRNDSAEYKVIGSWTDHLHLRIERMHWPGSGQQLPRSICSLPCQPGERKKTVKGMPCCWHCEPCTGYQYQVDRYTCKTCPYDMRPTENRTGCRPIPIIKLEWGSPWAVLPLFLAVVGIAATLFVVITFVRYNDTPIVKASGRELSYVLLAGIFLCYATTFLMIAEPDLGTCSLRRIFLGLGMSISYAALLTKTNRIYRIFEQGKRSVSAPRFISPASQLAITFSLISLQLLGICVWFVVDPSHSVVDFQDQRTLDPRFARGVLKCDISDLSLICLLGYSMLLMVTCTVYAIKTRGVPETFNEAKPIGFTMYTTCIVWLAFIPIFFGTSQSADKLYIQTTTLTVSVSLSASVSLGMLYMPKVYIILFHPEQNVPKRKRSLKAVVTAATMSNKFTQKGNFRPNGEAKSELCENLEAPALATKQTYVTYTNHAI
mGluR6, sequence (O15303 25-877): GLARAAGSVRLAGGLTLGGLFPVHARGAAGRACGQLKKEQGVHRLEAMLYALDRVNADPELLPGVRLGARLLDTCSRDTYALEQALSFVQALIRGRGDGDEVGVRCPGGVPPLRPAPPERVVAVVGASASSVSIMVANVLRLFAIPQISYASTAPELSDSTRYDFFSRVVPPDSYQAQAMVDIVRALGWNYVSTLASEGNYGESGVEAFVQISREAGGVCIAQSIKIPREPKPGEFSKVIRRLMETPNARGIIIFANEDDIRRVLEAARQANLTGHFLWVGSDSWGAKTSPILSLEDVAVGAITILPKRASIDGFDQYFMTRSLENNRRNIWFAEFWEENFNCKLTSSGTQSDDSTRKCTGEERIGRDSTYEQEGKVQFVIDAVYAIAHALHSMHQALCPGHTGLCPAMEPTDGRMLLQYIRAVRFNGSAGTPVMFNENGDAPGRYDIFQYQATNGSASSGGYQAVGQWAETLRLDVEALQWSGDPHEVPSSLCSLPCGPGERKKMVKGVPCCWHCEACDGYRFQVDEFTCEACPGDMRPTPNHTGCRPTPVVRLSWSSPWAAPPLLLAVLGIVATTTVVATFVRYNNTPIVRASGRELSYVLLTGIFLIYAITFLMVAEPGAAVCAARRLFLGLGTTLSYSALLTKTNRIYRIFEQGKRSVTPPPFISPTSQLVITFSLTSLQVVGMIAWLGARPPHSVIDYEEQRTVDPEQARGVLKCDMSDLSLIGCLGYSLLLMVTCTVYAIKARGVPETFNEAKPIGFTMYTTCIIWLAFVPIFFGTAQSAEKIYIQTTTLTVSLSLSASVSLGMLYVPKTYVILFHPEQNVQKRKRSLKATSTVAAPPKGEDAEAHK
mGluR3, sequence (Q14832 23-879): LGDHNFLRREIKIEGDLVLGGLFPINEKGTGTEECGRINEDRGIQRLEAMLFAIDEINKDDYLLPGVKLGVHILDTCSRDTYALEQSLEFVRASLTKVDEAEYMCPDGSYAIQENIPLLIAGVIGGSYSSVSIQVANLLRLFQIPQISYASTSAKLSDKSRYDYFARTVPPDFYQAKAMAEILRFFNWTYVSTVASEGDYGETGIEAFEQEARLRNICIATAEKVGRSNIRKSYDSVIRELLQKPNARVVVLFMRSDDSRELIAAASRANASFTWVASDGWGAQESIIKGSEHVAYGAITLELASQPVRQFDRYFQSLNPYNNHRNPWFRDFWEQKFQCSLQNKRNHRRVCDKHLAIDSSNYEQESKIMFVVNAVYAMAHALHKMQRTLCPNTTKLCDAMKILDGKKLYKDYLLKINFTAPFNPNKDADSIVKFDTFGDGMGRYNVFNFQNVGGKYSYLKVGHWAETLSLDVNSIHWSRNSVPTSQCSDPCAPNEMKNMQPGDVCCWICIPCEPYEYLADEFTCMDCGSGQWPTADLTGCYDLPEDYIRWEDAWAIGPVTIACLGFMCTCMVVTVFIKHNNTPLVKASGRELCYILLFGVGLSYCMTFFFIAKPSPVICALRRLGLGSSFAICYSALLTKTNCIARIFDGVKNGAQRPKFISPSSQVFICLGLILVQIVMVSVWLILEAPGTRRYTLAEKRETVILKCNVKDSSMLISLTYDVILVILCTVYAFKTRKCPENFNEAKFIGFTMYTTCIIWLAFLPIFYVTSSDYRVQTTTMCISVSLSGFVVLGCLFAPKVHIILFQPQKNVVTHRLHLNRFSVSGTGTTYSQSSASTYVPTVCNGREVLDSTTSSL
glucocorticoid receptor (GR), sequence (P04150 whole entry): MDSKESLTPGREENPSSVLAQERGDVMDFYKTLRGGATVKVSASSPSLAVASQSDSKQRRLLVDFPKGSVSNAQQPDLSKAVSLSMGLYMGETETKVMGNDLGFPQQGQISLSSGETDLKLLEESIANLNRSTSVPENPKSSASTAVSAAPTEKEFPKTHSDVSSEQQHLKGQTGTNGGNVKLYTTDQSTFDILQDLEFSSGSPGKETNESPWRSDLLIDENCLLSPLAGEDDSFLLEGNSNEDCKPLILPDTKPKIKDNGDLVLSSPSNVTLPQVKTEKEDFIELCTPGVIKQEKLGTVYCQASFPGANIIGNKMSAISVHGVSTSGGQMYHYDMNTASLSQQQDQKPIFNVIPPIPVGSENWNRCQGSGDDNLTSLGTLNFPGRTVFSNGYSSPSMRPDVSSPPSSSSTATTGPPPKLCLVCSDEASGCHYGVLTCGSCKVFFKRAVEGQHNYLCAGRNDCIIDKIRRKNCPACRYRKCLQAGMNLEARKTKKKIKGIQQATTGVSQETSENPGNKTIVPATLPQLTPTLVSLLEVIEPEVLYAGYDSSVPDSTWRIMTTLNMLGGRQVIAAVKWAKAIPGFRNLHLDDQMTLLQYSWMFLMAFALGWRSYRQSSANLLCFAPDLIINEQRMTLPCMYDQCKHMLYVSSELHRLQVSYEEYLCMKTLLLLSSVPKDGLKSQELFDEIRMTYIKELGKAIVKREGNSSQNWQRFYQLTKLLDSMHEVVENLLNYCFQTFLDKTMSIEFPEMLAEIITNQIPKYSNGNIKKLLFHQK

With `N[C@@]1(c2ccccc2Cl)CCC[C@@H](O)C1=O` [(2R,6R)-HNK, (2R,6R)-hydroxynorketamine] the “locomotor activity, repeated administration” value ([1]; 10, 30, 65 mg/kg IP, CPP conditioning sessions) was “did not produce any changes in locomotor activity”, the conditioned place preference ([1]; repeated 10, 30, 65 mg/kg IP) was “did not induce CPP” and the locomotor sensitization ([1]; repeated administration) was “did not induce sensitization”. The “displacement of [^3H]MK-801 (NMDAR binding)” value ([2]; concentrations up to 100 μM) was “no displacement”, the “displacement of [^3H]MK801 binding” value ([2]; rat brain membranes) was “failed to displace” and the “maximum extracellular concentration in the hippocampus” value [3] was ~ 8 μM. For the same compound, the “effect in functional assay at mGluR4” value [4] was “no effects”, the “pressing on first session after heroin substitution” value [5] was “pressed significantly more” and the “self-administration on successive sessions after heroin substitution” value [5] was “rapid extinction of self-administration”. The “binding of Substance P to NK1 in screen” value [6] was “increases binding of Substance P”, the self-administration training ([7]; male rats, 0.5 mg/kg/inf IV, FR1, 20-s timeout, 16 days) was “not a reliable reinforcer” and the self-administration dose-response ([7]; rats, unit doses 0.125, 0.25, or 1 mg/kg/inf) was “did not respond”. For the same compound, the “effect in functional assay at mGluR8” value [8] was “no effects”, the “interaction with GR” value [9] was “failed to interact” and the “effect in functional assay at mGluR1” value [10] was “no effects”. The “binding to opioid receptors (MOR)” value ([11]; concentrations up to 100 μM) was “does not bind”, the “MOR binding, displacement of [^3H]DAMGO” value ([11]; rat brain membranes) was “failed to displace” and the “displacement of [^3H]LY341475” value [12] was “failed to displace”. The “high-confidence (2R,6R)-HNK-protein interactions” value [13] was “did not identify any positive high-confidence (2R,6R)-HNK-protein interactions”, the “hits in competitive screen” value [14] was “No hits” and the “affinity for opioid receptors by computational modeling” value [15] was “high (i.e. in the nanomolar range) affinity”. The “effect in functional assay at mGluR6” value [16] was “no effects”, the “concentration achieved in the brain” value [17] was ~ 10 μM and the “functional responses at mGluR2/3” value [18] was “did not affect”. For the same compound, the “direct protein interactions, all screens together” value [19] was “failed to identify any (2R,6R)-HNK-protein interactions”.
